Data: ChEMBL document CHEMBL1157032, “Synthesis and antimicrobial activity of novel pyrazolo[3,4-d]pyrimidin derivatives” (2010)
In brackets after ≈: the same amount, converted by molar mass. Activity calls are given as the source filed them. The calls are words filed in the database; no cut-off is given here.

How the values were obtained:
Format in all cases: functional
Klebsiella pneumoniae [1] = assay: Antimicrobial activity against Klebsiella pneumoniae NCIM 2957 at MIC after 24 hrs by agar diffusion method
Summary of the method: (§1)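 Agar well diffusion on Mueller Hinton agar seeded with 0.1 mL of a 10⁵ cfu/mL bacterial suspension in 0.85% sterile saline. 6 mm wells received 0.1 mL of each compound dilution in DMSO (1% DMSO; DMSO alone as control). Plates were incubated 24 h at 37 ± 0.5 °C. Read-out was zone of inhibition in mm. MIC was taken as the lowest concentration giving complete growth inhibition.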

Escherichia coli [2] = assay: Antimicrobial activity against Escherichia coli MTCC 1650 after 24 hrs; settings: MTCC 1650, 24 h; summary of the method: as §1
Trichoderma viride [3] = assay: Antimicrobial activity against Trichoderma viride MTCC 167 after 48 hrs; settings: MTCC 167, 48 h
Summary of the method: (§2)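 Fungal spore suspensions in sterile distilled water were adjusted to 10⁶ cfu/mL, and 0.1 mL was spread on Sabouraud dextrose agar. 6 mm wells were filled with 0.1 mL of compound dilution in DMSO (1% DMSO; DMSO-only control). Plates were incubated 48 h at 28 ± 0.2 °C, and inhibition zones were measured in mm. MIC was the lowest concentration completely inhibiting growth.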

Escherichia coli [4] = assay: Antimicrobial activity against Escherichia coli MTCC 1650 at MIC after 24 hrs by agar diffusion method; summary of the method: as §1
Pseudomonas aeruginosa = assay: Antimicrobial activity against Pseudomonas aeruginosa MTCC 2488 after 24 hrs; settings: MTCC 2488, 24 h; summary of the method: as §1
Proteus vulgaris [5] = assay: Antimicrobial activity against Proteus vulgaris MTCC 1771 after 24 hrs; settings: MTCC 1771, 24 h; summary of the method: as §1
Priestia megaterium [6] = assay: Antimicrobial activity against Bacillus megaterium MTCC 1684 at MIC after 24 hrs by agar diffusion method; summary of the method: as §1
Penicillium chrysogenum [7] = assay: Antimicrobial activity against Penicillium chrysogenum MTCC 1996 after 48 hrs; settings: MTCC 1996, 48 h; summary of the method: as §2
Priestia megaterium [8] = assay: Antimicrobial activity against Bacillus megaterium MTCC 1684 after 24 hrs; settings: MTCC 1684, 24 h; summary of the method: as §1
Aspergillus niger [9] = assay: Antimicrobial activity against Aspergillus niger MTCC 1781 after 48 hrs; settings: MTCC 1781, 48 h; summary of the method: as §2
Aspergillus niger [10] = assay: Antimicrobial activity against Aspergillus niger MTCC 1781 at MIC after 48 hrs by agar diffusion method; summary of the method: as §2
Serratia marcescens [11] = assay: Antimicrobial activity against Serratia marcescens MTCC 86 after 24 hrs; settings: MTCC 86, 24 h; summary of the method: as §1
Candida albicans [12] = assay: Antimicrobial activity against Candida albicans MTCC 227 at MIC after 48 hrs by agar diffusion method; summary of the method: as §2
Aspergillus flavus [13] = assay: Antimicrobial activity against Aspergillus flavus MTCC 2501 at MIC after 48 hrs by agar diffusion method; summary of the method: as §2
Aspergillus flavus [14] = assay: Antimicrobial activity against Aspergillus flavus MTCC 2501 after 48 hrs; settings: MTCC 2501, 48 h; summary of the method: as §2
Staphylococcus aureus [15] = assay: Antimicrobial activity against Staphylococcus aureus MTCC 96 after 24 hrs; settings: MTCC 96, 24 h; summary of the method: as §1
Staphylococcus aureus [16] = assay: Antimicrobial activity against Staphylococcus aureus MTCC 96 at MIC after 24 hrs by agar diffusion method; summary of the method: as §1
Candida albicans [17] = assay: Antimicrobial activity against Candida albicans MTCC 227 after 48 hrs; settings: MTCC 227, 48 h; summary of the method: as §2
Bacillus subtilis [18] = assay: Antimicrobial activity against Bacillus subtilis MTCC 1789 at MIC after 24 hrs by agar diffusion method; summary of the method: as §1
Trichoderma viride [19] = assay: Antimicrobial activity against Trichoderma viride MTCC 167 at MIC after 48 hrs by agar diffusion method; summary of the method: as §2
Bacillus subtilis [20] = assay: Antimicrobial activity against Bacillus subtilis MTCC 1789 after 24 hrs; settings: MTCC 1789, 24 h; summary of the method: as §1
Klebsiella pneumoniae [21] = assay: Antimicrobial activity against Klebsiella pneumoniae NCIM 2957 after 24 hrs; settings: NCIM 2957, 24 h; summary of the method: as §1
Penicillium chrysogenum [22] = assay: Antimicrobial activity against Penicillium chrysogenum MTCC 1996 at MIC after 48 hrs by agar diffusion method; summary of the method: as §2
Serratia marcescens [23] = assay: Antimicrobial activity against Serratia marcescens MTCC 86 at MIC after 24 hrs by agar diffusion method; summary of the method: as §1
Proteus vulgaris [24] = assay: Antimicrobial activity against Proteus vulgaris MTCC 1771 at MIC after 24 hrs by agar diffusion method; summary of the method: as §1

SMILES: Nc1n[nH]c2nc3scc(-c4ccc(Cl)cc4)n3c(=O)c12
- inhibition zone (IZ) (Klebsiella pneumoniae [1]): 15 mm
- MIC (Escherichia coli [2]): 50 µg/mL (≈ 157 µM)
- MIC (Trichoderma viride [3]): 250 µg/mL (≈ 787 µM)
- inhibition zone (IZ) (Escherichia coli [4]): inactive
- MIC (Pseudomonas aeruginosa): 50 µg/mL (≈ 157 µM)
- MIC (Proteus vulgaris [5]): 50 µg/mL (≈ 157 µM)
- inhibition zone (IZ) (Priestia megaterium [6]): inactive
- MIC (Penicillium chrysogenum [7]): 250 µg/mL (≈ 787 µM)
- MIC (Priestia megaterium [8]): 50 µg/mL (≈ 157 µM)
- MIC (Aspergillus niger [9]): 250 µg/mL (≈ 787 µM)
- inhibition zone (IZ) (Aspergillus niger [10]): 12 mm
- MIC (Serratia marcescens [11]): 50 µg/mL (≈ 157 µM)
- inhibition zone (IZ) (Candida albicans [12]): 13 mm
- inhibition zone (IZ) (Aspergillus flavus [13]): 23 mm
- MIC (Aspergillus flavus [14]): 250 µg/mL (≈ 787 µM)
- MIC (Staphylococcus aureus [15]): 50 µg/mL (≈ 157 µM)
- inhibition zone (IZ) (Staphylococcus aureus [16]): inactive
- MIC (Candida albicans [17]): 250 µg/mL (≈ 787 µM)
- inhibition zone (IZ) (Bacillus subtilis [18]): 10 mm
- inhibition zone (IZ) (Trichoderma viride [19]): 20 mm
- MIC (Bacillus subtilis [20]): 50 µg/mL (≈ 157 µM)
- MIC (Klebsiella pneumoniae [21]): 50 µg/mL (≈ 157 µM)
- inhibition zone (IZ) (Penicillium chrysogenum [22]): 26 mm
- inhibition zone (IZ) (Serratia marcescens [23]): 21 mm

SMILES: Nc1n[nH]c2nc3scc(-c4ccccc4O)n3c(=O)c12
- inhibition zone (IZ) (Klebsiella pneumoniae [1]): inactive
- MIC (Escherichia coli [2]): 50 µg/mL (≈ 167 µM)
- MIC (Trichoderma viride [3]): 250 µg/mL (≈ 835 µM)
- inhibition zone (IZ) (Escherichia coli [4]): inactive
- MIC (Pseudomonas aeruginosa): 50 µg/mL (≈ 167 µM)
- MIC (Proteus vulgaris [5]): 50 µg/mL (≈ 167 µM)
- inhibition zone (IZ) (Priestia megaterium [6]): inactive
- MIC (Penicillium chrysogenum [7]): 250 µg/mL (≈ 835 µM)
- MIC (Priestia megaterium [8]): 50 µg/mL (≈ 167 µM)
- MIC (Aspergillus niger [9]): 250 µg/mL (≈ 835 µM)
- inhibition zone (IZ) (Aspergillus niger [10]): 10 mm
- MIC (Serratia marcescens [11]): 50 µg/mL (≈ 167 µM)
- inhibition zone (IZ) (Candida albicans [12]): 18 mm
- inhibition zone (IZ) (Aspergillus flavus [13]): inactive
- MIC (Aspergillus flavus [14]): 250 µg/mL (≈ 835 µM)
- MIC (Staphylococcus aureus [15]): 50 µg/mL (≈ 167 µM)
- inhibition zone (IZ) (Staphylococcus aureus [16]): 12 mm
- MIC (Candida albicans [17]): 250 µg/mL (≈ 835 µM)
- inhibition zone (IZ) (Bacillus subtilis [18]): inactive
- inhibition zone (IZ) (Trichoderma viride [19]): 20 mm
- MIC (Bacillus subtilis [20]): 50 µg/mL (≈ 167 µM)
- MIC (Klebsiella pneumoniae [21]): 50 µg/mL (≈ 167 µM)
- inhibition zone (IZ) (Penicillium chrysogenum [22]): inactive
- inhibition zone (IZ) (Serratia marcescens [23]): 16 mm

SMILES: Cc1cc(-c2csc3nc4[nH]nc(N)c4c(=O)n23)c(O)cc1Cl
- MIC (Escherichia coli [2]): 50 µg/mL (≈ 144 µM)
- MIC (Trichoderma viride [3]): 250 µg/mL (≈ 719 µM)
- inhibition zone (IZ) (Escherichia coli [4]): 12 mm
- MIC (Pseudomonas aeruginosa): 50 µg/mL (≈ 144 µM)
- MIC (Proteus vulgaris [5]): 50 µg/mL (≈ 144 µM)
- inhibition zone (IZ) (Priestia megaterium [6]): inactive
- MIC (Penicillium chrysogenum [7]): 250 µg/mL (≈ 719 µM)
- MIC (Priestia megaterium [8]): 50 µg/mL (≈ 144 µM)
- MIC (Aspergillus niger [9]): 250 µg/mL (≈ 719 µM)
- inhibition zone (IZ) (Aspergillus niger [10]): 9 mm
- MIC (Serratia marcescens [11]): 50 µg/mL (≈ 144 µM)
- inhibition zone (IZ) (Candida albicans [12]): 17 mm
- inhibition zone (IZ) (Aspergillus flavus [13]): 12 mm
- MIC (Aspergillus flavus [14]): 250 µg/mL (≈ 719 µM)
- MIC (Staphylococcus aureus [15]): 50 µg/mL (≈ 144 µM)
- inhibition zone (IZ) (Staphylococcus aureus [16]): inactive
- MIC (Candida albicans [17]): 250 µg/mL (≈ 719 µM)
- inhibition zone (IZ) (Bacillus subtilis [18]): inactive
- inhibition zone (IZ) (Trichoderma viride [19]): 27 mm
- MIC (Bacillus subtilis [20]): 50 µg/mL (≈ 144 µM)
- MIC (Klebsiella pneumoniae [21]): 50 µg/mL (≈ 144 µM)
- inhibition zone (IZ) (Penicillium chrysogenum [22]): 32 mm
- inhibition zone (IZ) (Serratia marcescens [23]): inactive

SMILES: Nc1n[nH]c2nc3scc(-c4cc(Cl)c(Cl)cc4O)n3c(=O)c12
- MIC (Escherichia coli [2]): 50 µg/mL (≈ 136 µM)
- MIC (Trichoderma viride [3]): 250 µg/mL (≈ 679 µM)
- inhibition zone (IZ) (Escherichia coli [4]): 12 mm
- MIC (Pseudomonas aeruginosa): 50 µg/mL (≈ 136 µM)
- MIC (Proteus vulgaris [5]): 50 µg/mL (≈ 136 µM)
- inhibition zone (IZ) (Priestia megaterium [6]): inactive
- MIC (Penicillium chrysogenum [7]): 250 µg/mL (≈ 679 µM)
- MIC (Priestia megaterium [8]): 50 µg/mL (≈ 136 µM)
- MIC (Aspergillus niger [9]): 250 µg/mL (≈ 679 µM)
- inhibition zone (IZ) (Aspergillus niger [10]): 11 mm
- MIC (Serratia marcescens [11]): 50 µg/mL (≈ 136 µM)
- inhibition zone (IZ) (Candida albicans [12]): 10 mm
- inhibition zone (IZ) (Aspergillus flavus [13]): 18 mm
- MIC (Aspergillus flavus [14]): 250 µg/mL (≈ 679 µM)
- MIC (Staphylococcus aureus [15]): 50 µg/mL (≈ 136 µM)
- inhibition zone (IZ) (Staphylococcus aureus [16]): inactive
- MIC (Candida albicans [17]): 250 µg/mL (≈ 679 µM)
- inhibition zone (IZ) (Bacillus subtilis [18]): inactive
- inhibition zone (IZ) (Trichoderma viride [19]): 22 mm
- MIC (Bacillus subtilis [20]): 50 µg/mL (≈ 136 µM)
- MIC (Klebsiella pneumoniae [21]): 50 µg/mL (≈ 136 µM)
- inhibition zone (IZ) (Penicillium chrysogenum [22]): 23 mm
- inhibition zone (IZ) (Serratia marcescens [23]): inactive

SMILES: Nc1n[nH]c2nc3scc(-c4ccc([N+](=O)[O-])cc4)n3c(=O)c12
- inhibition zone (IZ) (Proteus vulgaris [24]): inactive
- inhibition zone (IZ) (Klebsiella pneumoniae [1]): 13 mm
- MIC (Escherichia coli [2]): 50 µg/mL (≈ 152 µM)
- MIC (Trichoderma viride [3]): 250 µg/mL (≈ 761 µM)
- inhibition zone (IZ) (Escherichia coli [4]): 10 mm
- MIC (Pseudomonas aeruginosa): 50 µg/mL (≈ 152 µM)
- MIC (Proteus vulgaris [5]): 50 µg/mL (≈ 152 µM)
- inhibition zone (IZ) (Priestia megaterium [6]): inactive
- MIC (Penicillium chrysogenum [7]): 250 µg/mL (≈ 761 µM)
- MIC (Priestia megaterium [8]): 50 µg/mL (≈ 152 µM)
- MIC (Aspergillus niger [9]): 250 µg/mL (≈ 761 µM)
- inhibition zone (IZ) (Aspergillus niger [10]): inactive
- MIC (Serratia marcescens [11]): 50 µg/mL (≈ 152 µM)
- inhibition zone (IZ) (Candida albicans [12]): 21 mm
- inhibition zone (IZ) (Aspergillus flavus [13]): 16 mm
- MIC (Aspergillus flavus [14]): 250 µg/mL (≈ 761 µM)
- MIC (Staphylococcus aureus [15]): 50 µg/mL (≈ 152 µM)
- inhibition zone (IZ) (Staphylococcus aureus [16]): 31 mm
- MIC (Candida albicans [17]): 250 µg/mL (≈ 761 µM)
- inhibition zone (IZ) (Bacillus subtilis [18]): inactive
- inhibition zone (IZ) (Trichoderma viride [19]): 29 mm
- MIC (Bacillus subtilis [20]): 50 µg/mL (≈ 152 µM)
- MIC (Klebsiella pneumoniae [21]): 50 µg/mL (≈ 152 µM)
- inhibition zone (IZ) (Penicillium chrysogenum [22]): 32 mm
- inhibition zone (IZ) (Serratia marcescens [23]): 16 mm
